High-throughput results: PubChem BioAssay, several laboratories
An excerpt weighted towards active compounds, which were near 1.9% of everything screened.
Hck-Nef inh: inhibitors of Nef-activated human Hck kinase, primary screen, biochemical, Z-Lyte FRET, 384-well, Hck-YEEI; Tyrosine-protein kinase HCK (Homo sapiens), P08631; Recombinant Hck-YEEI plus Nef, Z-Lyte FRET kinase assay; inhibition, % at 20 µM; 220,000 tested, 0.68% active; AID 463187, 2010;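 active means Hck-Nef kinase inhibition above about 50%, limit read from the data; inactive means inhibition below that limit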
Runt-SMMHC FRET: inhibitors of RUNX1 Runt–CBFb-SMMHC binding, primary screen, biochemical, FRET, Cerulean-Runt, Venus-CBFb-SMMHC, uHTS | Runt-related transcription factor 1 (Homo sapiens) + Core-binding factor subunit beta … | Cerulean-Runt/Venus-CBFb-SMMHC FRET ratio 530/480, 1 h | inhibition, % at 20 µM | 220,000 tested, 0.74% active | AID 1434, 2008;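 active means mean inhibition across duplicate retests at 20 µM reaching about 50%, limit read from the data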;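 further: inhibitors lower the FRET ratio by blocking Runt binding to CBFb-SMMHC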
Target sequence (Q01196 whole entry, looked up): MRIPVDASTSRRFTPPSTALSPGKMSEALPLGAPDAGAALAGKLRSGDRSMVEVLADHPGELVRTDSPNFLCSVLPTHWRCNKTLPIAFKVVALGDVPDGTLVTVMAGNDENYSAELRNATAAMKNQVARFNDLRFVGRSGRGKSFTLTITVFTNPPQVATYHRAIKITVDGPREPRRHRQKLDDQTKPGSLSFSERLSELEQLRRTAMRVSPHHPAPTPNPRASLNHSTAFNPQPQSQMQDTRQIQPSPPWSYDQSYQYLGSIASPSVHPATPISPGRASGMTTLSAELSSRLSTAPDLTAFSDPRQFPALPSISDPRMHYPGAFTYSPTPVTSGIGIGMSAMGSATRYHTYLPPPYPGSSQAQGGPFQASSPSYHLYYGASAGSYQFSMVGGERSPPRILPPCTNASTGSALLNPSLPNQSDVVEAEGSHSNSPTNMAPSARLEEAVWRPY
Target sequence (Q13951 whole entry, looked up): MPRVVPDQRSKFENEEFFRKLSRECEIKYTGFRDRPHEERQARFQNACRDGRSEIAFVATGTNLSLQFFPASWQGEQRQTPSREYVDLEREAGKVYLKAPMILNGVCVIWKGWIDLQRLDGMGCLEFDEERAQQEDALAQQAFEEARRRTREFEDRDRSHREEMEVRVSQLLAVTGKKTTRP
RanGTP-Imp inh: inhibitors of RanGTP-importin-beta interaction, primary screen, biochemical, FRET, CFP-Ran, YFP-importin-beta, homogeneous | Ran GTPase (GTP-bound) - importin-beta complex | cell-free CFP-Ran/YFP-importin-beta FRET ratio | inhibition, % (concentration not given with the values) | 300,000 tested, 1.1% active | AID 2216, 2009;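 active means more than half of the replicate wells show a fall in the fluorescence ratio signal beyond about 16%, limit read from the data, passing the limit was not always enough; inconclusive means exactly half of the replicate wells pass the set limit; inactive means fewer than half of replicates pass the limit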
Runt-CBFb FRET: inhibitors of RUNX1 Runt–CBFb binding, primary screen, biochemical, FRET, Cerulean-Runt, Venus-CBFb, uHTS. Cerulean-Runt/Venus-CBFb FRET ratio 530/480, 1 h. 220,000 tested, 0.46% active. Runt-related transcription factor 1 (Homo sapiens) + Core-binding factor subunit beta …. inhibition, % at 20 µM;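 active means inhibition over about 50% at 20 µM in the single-dose screen, limit read from the data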
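Assay system: Cerulean-Runt domain fusion protein, energy donor; Signal: fluorescence energy transfer, 422 nm excitation, 530/480 nm emission; Timing: 1 h compound exposure, room temperature; Control set: unlabeled CBFb; Medium: Tris buffer pH 7.5 with salts and BSA; Compound: single test concentration of 20 µM, 1% DMSO final; Probe or stimulus: Venus-CBFb 100 nM.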
TbHK1 inh: Trypanosoma brucei hexokinase 1 inhibitors, primary screen, biochemical, G6PDH-coupled NADH absorbance, MLSCN library. hexokinase 1 [Trypanosoma brucei]. recombinant TbHK1, G6PDH-coupled NADH A340. inhibition, % at 10 µM. 220,000 tested, 0.11% active;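 active means inhibition of 50% or more in the single-dose primary screen; inactive means inhibition below 50%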
G6PDH counter: Leuconostoc G6PDH inhibition, confirmation, counter-screen for TbHK1 inhibitor project, biochemical, DPI cherry-picked compounds, single concentration; shares compounds with TbHK1 inh; purified G6PDH, NADH absorbance, 1 h; inhibition, % at 10 µM; 210 tested, 7% active; AID 2516, 2010;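 active means at least 50% inhibition in the glucose-6-phosphate dehydrogenase coupled counterscreen; inconclusive means no clear call, values can overlap the other calls; inactive means inhibition below 50%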
TbHK1 confirm: TbHK1 inhibitor retest, confirmation, biochemical, DPI cherry-picked primary actives. shares compounds with TbHK1 inh. recombinant TbHK1, G6PDH-coupled NADH A340 absorbance. inhibition, % at 10 µM. 210 tested, 10% active;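 active means inhibition of at least 50% in both of the two screening runs; inconclusive means at least 50% in one run, below 50% in the other; inactive means inhibition below 50% in both runs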
Each line names hits and unclear results; the compound was inactive in the other large screens (follow-up assays come after a bar, where shown).

CSc1cccc(NC(=O)C2CCCN2S(=O)(=O)c2ccc(Br)s2)c1 (stereo not drawn)	TbHK1 inh 54 | G6PDH counter inactive | TbHK1 confirm inactive
CN(CCO)C(=O)CCC(=O)Nc1ccc(S(N)(=O)=O)cc1	TbHK1 inh 60 | G6PDH counter inactive | TbHK1 confirm inactive
Cc1cccc(C(=O)NC(=S)NNC(=O)Cc2ccccc2)c1	TbHK1 inh 67 | G6PDH counter inactive | TbHK1 confirm inactive
Cc1nc(S(=O)(=O)N2CCOCC2)c(C#N)c(C)c1Cl	TbHK1 inh 55 | G6PDH counter inactive | TbHK1 confirm inactive
N#Cc1ccc(N2C(=O)[C@@H]3C(C(=O)c4cnccn4)=NN[C@@H]3C2=O)cc1	none
CSc1nnc(-c2ccccc2)o1	TbHK1 inh 55 | G6PDH counter inactive | TbHK1 confirm inactive
COC(=O)c1c(O)cc(C(C)(C)C)n(-c2ccccc2)c1=O	none
C=CCn1c(SCC(=O)NCC(=O)OCC)nnc1-c1ccccn1	TbHK1 inh 50 | G6PDH counter inactive | TbHK1 confirm inactive
CCCCCC(C(=O)O)C(C)CC(=O)NC1CCCCC1 (stereo not drawn)	TbHK1 inh 63 | G6PDH counter inactive | TbHK1 confirm inactive
Cn1c(O)c(N=NC(=O)c2ccccc2O)c2ccccc21	none
OCC1N=C(c2ccccn2)OC1c1ccccc1 (stereo not drawn)	TbHK1 inh 56 | G6PDH counter inactive | TbHK1 confirm inactive
COc1ccc(Cc2nc3ccccc3[nH]2)cc1OC	none
CCCCOC(=O)Cn1cnc2ccc(Br)cc2c1=O	RanGTP-Imp inh inconclusive, TbHK1 inh 59 | G6PDH counter inactive | TbHK1 confirm inactive
CC1(C)CC(=O)C=C(NNC(=O)c2ccccc2)C1	RanGTP-Imp inh inconclusive
Cc1cc(C)c2c(=O)n(CC(=O)Nc3ccc(Br)c(C)c3)sc2n1	TbHK1 inh 51 | G6PDH counter inactive | TbHK1 confirm inactive
CCOC(=O)CCCSc1nc2sc3c(c2c(=O)[nH]1)CCC3	RanGTP-Imp inh inconclusive
CCN(CC)S(=O)(=O)c1cccc(C(=O)Oc2cccc(NC(=O)c3cccs3)c2)c1	none
CCS(=O)(=O)c1ccc(O)c(NC(=O)Nc2ccccc2)c1	TbHK1 inh 50 | G6PDH counter inactive | TbHK1 confirm inactive
COc1ccc(CCNc2ccc(C(CC(N)=O)NC(=O)c3ccc(Br)cc3)cc2[N+](=O)[O-])cc1 (stereo not drawn)	none
O=C1CSC(c2ccccn2)N1c1ccccc1 (stereo not drawn)	TbHK1 inh 61 | G6PDH counter inactive | TbHK1 confirm inactive
CCCCCOC(=O)NCC(O)c1ccccc1 (stereo not drawn)	RanGTP-Imp inh inconclusive, TbHK1 inh 53 | G6PDH counter inactive | TbHK1 confirm inactive
Fc1cccc(NC(=S)NCc2ccccn2)c1	TbHK1 inh 52 | G6PDH counter inactive | TbHK1 confirm inactive
O=C(CSc1n[nH]c(-c2ccccc2O)n1)N1CCCc2ccccc21	TbHK1 inh 64 | G6PDH counter inactive | TbHK1 confirm inactive
COc1ccc(-c2csc(NC(=O)C3CC(=O)N(c4ccc5c(c4)OCCO5)C3)n2)cc1 (stereo not drawn)	none
COc1cc(C2CC(=O)N3CN(Cc4ccco4)CSC3=C2C#N)ccc1OCc1ccccc1 (stereo not drawn)	none
CCCOc1ccc(N2C(=O)CC(N3CCN(CCN=CC4C(=O)CC(C)(C)CC4=O)CC3)C2=O)cc1 (stereo not drawn)	none
S=C(NCc1ccccn1)Nc1ccc(Cl)cc1	none
CN(C)Cc1c(O)ccc2c(-c3ccccc3)cc(=O)oc12	none
Cc1ccc2occ(/C=N/NC(=O)c3ccncc3)c(=O)c2c1	none (no result: Hck-Nef inh, Runt-SMMHC FRET, Runt-CBFb FRET, TbHK1 inh)
CCCCCCCCCCCNC(=O)c1ccoc1C	TbHK1 inh 55 | G6PDH counter inactive | TbHK1 confirm 86
N#Cc1cc2cc3c(cc2nc1SCC(=O)N1CCOCC1)OCO3	none (no result: Hck-Nef inh, Runt-SMMHC FRET, Runt-CBFb FRET, TbHK1 inh)
COc1ccc(CCn2c(=N)c(S(=O)(=O)c3ccc(C)cc3)cc3c(=O)n4ccccc4nc32)cc1	none (no result: Hck-Nef inh, Runt-SMMHC FRET, Runt-CBFb FRET, TbHK1 inh)
CCOC(=O)CNC(=O)CSc1nnc(-c2ccco2)n1N	TbHK1 inh 51 | G6PDH counter inactive | TbHK1 confirm inactive
CCCc1cc(=O)oc2cc(OCC(=O)N(C)C)c(Cl)cc12	none
Cc1cccc(NC(=O)c2c([N+](=O)[O-])cnn2C)c1	none (no result: Hck-Nef inh, Runt-SMMHC FRET, Runt-CBFb FRET, TbHK1 inh)
O=C(Cn1sc2ccccc2c1=O)NC12CC3CC(CC(C3)C1)C2	TbHK1 inh 66 | G6PDH counter inactive | TbHK1 confirm 85
CC(c1ccccn1)N(C)C(=O)c1ccc2nc(Cc3ccccc3F)oc2c1 (stereo not drawn)	none (no result: Hck-Nef inh, Runt-SMMHC FRET, Runt-CBFb FRET, TbHK1 inh)
Cc1n[nH]c(=O)nc1NC(C)c1ccccc1 (stereo not drawn)	TbHK1 inh 51 | G6PDH counter inactive | TbHK1 confirm inactive
CCCOc1ccc(C(CC(=O)O)NC(=O)C23CC4CC(CC(C4)C2)C3)cc1 (stereo not drawn)	TbHK1 inh 60 | G6PDH counter inactive | TbHK1 confirm inactive
Fc1cccc(Nc2ncnc3[nH]ncc23)c1	none
COc1ccc(CCNC(=O)Cn2nnc(-c3ccc(N4CCOCC4)cc3)n2)cc1OC	TbHK1 inh 51 | G6PDH counter inactive | TbHK1 confirm inactive
O=C(NC1CC2CCCC(C1)N2C(=O)NC1CCCCC1)c1ccc(F)cc1 (stereo not drawn)	TbHK1 inh 65 | G6PDH counter inactive | TbHK1 confirm inactive
Cc1ccc(Nc2nc(N)c3ccccc3n2)cc1C	none (no result: Hck-Nef inh, Runt-SMMHC FRET, Runt-CBFb FRET, TbHK1 inh)
Cc1ccc(-n2nc3c(c2NC(=O)C(C)C)CS(=O)(=O)C3)c(C)c1	none (no result: Hck-Nef inh, Runt-SMMHC FRET, Runt-CBFb FRET, TbHK1 inh)
OC(CN1CCCCC1)Cn1c2ccccc2c2ccccc21 (stereo not drawn)	none (no result: Hck-Nef inh, Runt-SMMHC FRET, Runt-CBFb FRET, TbHK1 inh)
CCNC(=O)NC(=O)CSc1ccc(NC(C)=O)cc1	TbHK1 inh 74 | G6PDH counter inactive | TbHK1 confirm inactive
CCOC(=O)c1c(NC(=O)CSc2nnc(-c3c[nH]c4ccccc34)n2CCOC)sc2c1CCCC2	none
COc1ccc(CC(=O)OC(C)CN2CCCC2)cc1 (stereo not drawn)	TbHK1 inh 56 | G6PDH counter inactive | TbHK1 confirm inactive
COc1cc(CCC(=O)OCC(N)=O)cc(OC)c1OC	TbHK1 inh 56 | G6PDH counter inactive | TbHK1 confirm inactive
CC1(C)CC(=O)C=C(NNC(=O)c2ccc(N)cc2)C1	none
